Test results as given in ChEMBL document CHEMBL1138683 (J Med Chem, 2004).

Key:
[1] = Anti convulsant activity administered intra peritoneally to mouse for toxicity at 4 hr with dose of 100 mg/kg; 0/4= No of animals exhibiting toxicity /No of animals tested; assay type: organism-based; parameters: dose 100 mg/kg; settings: in vivo, ip
[2] = tested on: Mus musculus; experiment: Anti convulsant activity administered intra peritoneally to mouse at maximal electroshock test at 4 hr after the drug administered with dose of 300 mg/kg; 1/1= No of animals protected /No of animals tested; assay type: functional
[3] = tested on: Rattus norvegicus; experiment: Quantitative Anticonvulsant activity administered orally to rat for subcutaneous metrazol test; assay type: functional
Method in brief: (§1)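 Oral dosing in rats with compound dissolved or suspended in 0.5% methylcellulose (0.04 mL per 10 g body weight). […] Protective index taken as TD50/ED50 for each test.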

[4] = tested on: Mus musculus; experiment: Anti convulsant activity administered intra peritoneally to mouse at maximal electroshock test at 0.5 hr after the drug administered with dose of 300 mg/kg; 1/1= No of animals protected /No of animals tested; assay type: functional
[5] = tested on: Mus musculus; experiment: Anti convulsant activity administered intra peritoneally to mouse for subcutaneous metrazol test at 0.5 hr with dose of 30 mg/kg; 0/1= No of animals protected /No of animals tested; assay type: functional
[6] = tested on: Rattus norvegicus; experiment: Anticonvulsant activity after oral administration of 30 mg/kg dose after 4 hr in rats; + means 25% of the animals protected; assay type: functional, organism-based; parameters: dose 30 mg/kg
Method in brief: (§2)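 Oral dosing of rats at a single dose, compound dissolved or suspended in 0.5% methylcellulose. Protection in the MES or scMet test checked 15 min, 30 min, 1 h, 2 h and 4 h after dosing. Scored as 25/50/75/100% of animals protected (+ to ++++), – for none.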

[7] = tested on: Mus musculus; experiment: Quantitative Anticonvulsant activity administered intraperitoneally to mouse for protective index in maximal electro shock test;TD50/ED50; assay type: functional
Method in brief: (§3)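 Mice dosed intraperitoneally with compound dissolved or suspended in 0.5% methylcellulose (0.01 mL per gram body weight). […] Protective index calculated as TD50/ED50 for each seizure test.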

[8] = tested on: Rattus norvegicus; experiment: Quantitative Anticonvulsant activity administered orally to rat for protective index in subcutaneous metrazol test; assay type: functional; method in brief: as §1
[9] = Anti convulsant activity administered intra peritoneally to mouse for toxicity at 0.5 hr with dose of 100 mg/kg; 0/8= No of animals exhibiting toxicity /No of animals tested; assay type: organism-based; parameters: dose 100 mg/kg; settings: in vivo, ip
[10] = tested on: Rattus norvegicus; experiment: Anticonvulsant activity after oral administration of 50 mg/kg dose after 15 min in rats; +++ means 75% of the animals protected; assay type: functional, organism-based; parameters: dose 50 mg/kg; method in brief: as §2
[11] = tested on: Rattus norvegicus; experiment: Anticonvulsant activity after oral administration of 30 mg/kg dose after 30 min in rats; ++ means 50% of the animals protected; assay type: functional, organism-based; parameters: dose 30 mg/kg; method in brief: as §2
[12] = tested on: Rattus norvegicus; experiment: Anticonvulsant activity after oral administration of 50 mg/kg dose after 30 min in rats; ++ means 50% of the animals protected; assay type: functional, organism-based; parameters: dose 50 mg/kg
Method in brief: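 Rats dosed orally with compound dissolved or suspended in 0.5% methylcellulose (0.04 mL per 10 g body weight). Anticonvulsant protection (MES or scMet) and toxicity scored at 15 min, 30 min, 1 h, 2 h and 4 h after dosing. Graded in steps of 25% of animals protected or showing toxicity.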

[13] = Anti convulsant activity administered intra peritoneally to mouse for toxicity at 0.5 hr with dose of 300 mg/kg; 0/4= No of animals exhibiting toxicity /No of animals tested; assay type: organism-based; parameters: dose 300 mg/kg; settings: in vivo, ip
[14] = tested on: Mus musculus; experiment: Quantitative Anticonvulsant activity administered intraperitoneally to mouse for maximal electro shock test; The interval in parenthesis stands for 95% confidence interval; assay type: functional; settings: ip; method in brief: as §3
[15] = tested on: Mus musculus; experiment: Anti convulsant activity administered intra peritoneally to mouse at maximal electroshock test at 0.5 h after the drug administered with dose of 30 mg/kg; 0/1= No of animals protected /No of animals tested; assay type: functional
[16] = tested on: Mus musculus; experiment: Anti convulsant activity administered intra peritoneally to mouse at maximal electroshock test at 4 hr after the drug administered with dose of 100 mg/kg; 0/1= No of animals protected /No of animals tested; assay type: functional
[17] = tested on: Mus musculus; experiment: Anti convulsant activity administered intra peritoneally to mouse at maximal electroshock test at 4 hr after the drug administered with dose of 30 mg/kg; 0/1= No of animals protected /No of animals tested; assay type: functional
[18] = tested on: Rattus norvegicus; experiment: Anticonvulsant activity after oral administration of 30 mg/kg dose after 2 hr in rats; ++++ means 100% of the animals protected; assay type: functional, organism-based; parameters: dose 30 mg/kg; method in brief: as §2
[19] = tested on: Mus musculus; experiment: Anti convulsant activity administered intra peritoneally to mouse for subcutaneous metrazol test at 0.5 h with dose of 300 mg/kg; 0/1= No of animals protected /No of animals tested; assay type: functional
[20] = tested on: Mus musculus; experiment: Anti convulsant activity administered intra peritoneally to mouse at maximal electroshock test at 0.5 hr after the drug administered with dose of 100 mg/kg; 3/3= No of animals protected /No of animals tested; assay type: functional
[21] = tested on: Mus musculus; experiment: Anti convulsant activity administered intra peritoneally to mouse for subcutaneous metrazol test at 4 hr with dose of 300 mg/kg; 3/5= No of animals protected /No of animals tested; assay type: functional
[22] = Anti convulsant activity administered intra peritoneally to mouse for toxicity at 0.5 hr with dose of 30 mg/kg; 0/4= No of animals exhibiting toxicity /No of animals tested; assay type: organism-based; parameters: dose 30 mg/kg; settings: in vivo, ip
[23] = tested on: Rattus norvegicus; experiment: Quantitative Anticonvulsant activity administered orally to rat at maximal electro shock test; the interval in parenthesis stands for 95% confidence interval; assay type: functional; settings: po; method in brief: as §1
[24] = tested on: Mus musculus; experiment: Anti convulsant activity administered intra peritoneally to mouse for subcutaneous metrazol test at 4 hr after the drug administered with dose of 100 mg/kg; 0/1= No of animals protected /No of animals tested; assay type: functional
[25] = tested on: Rattus norvegicus; experiment: Quantitative Anticonvulsant activity administered orally to rat for protective index in maximal electro shock test;TD50/ED50; assay type: functional; method in brief: as §1
[26] = tested on: Mus musculus; experiment: Anticonvulsant activity administered intraperitoneally to mouse for toxicity at 4 hr with dose of 30 mg/kg; assay type: functional; settings: route intraperitoneal
Method in brief: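 Mice given compound i.p. at 30, 100 or 300 mg/kg, dissolved or suspended in 0.5% methylcellulose. Toxicity scored 0.5 h and 4 h after dosing, recorded as number of animals showing toxicity per number tested.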

[27] = tested on: Rattus norvegicus; experiment: Anticonvulsant activity after oral administration of 30 mg/kg dose after 15 min in rats;+means 25% of the animals protected; assay type: functional, organism-based; parameters: dose 30 mg/kg; method in brief: as §2
[28] = tested on: Mus musculus; experiment: Quantitative Anticonvulsant activity administered intraperitoneally to mouse for protective index in subcutaneous metrazol test; assay type: functional; method in brief: as §3
[29] = Quantitative Anticonvulsant activity administered intraperitoneally to mouse for toxicity; settings: in vivo, ip; method in brief: as §3
[30] = Anti convulsant activity administered intra peritoneally to mouse for toxicity at 4 hr with dose of 300 mg/kg; 1/2= No of animals exhibiting toxicity /No of animals tested; assay type: organism-based; parameters: dose 300 mg/kg; settings: in vivo, ip
[31] = tested on: Mus musculus; experiment: Anti convulsant activity administered intra peritoneally to mouse at maximal electroshock test at 4 hr after the drug administered with dose of 100 mg/kg; 0/3= No of animals protected /No of animals tested; assay type: functional
[32] = tested on: Rattus norvegicus; experiment: Anticonvulsant activity after oral administration of 30 mg/kg dose after 1 hr in rats; +++ means 75% of the animals protected; assay type: functional, organism-based; parameters: dose 30 mg/kg; method in brief: as §2
[33] = tested on: Mus musculus; experiment: Anti convulsant activity administered intra peritoneally to mouse for subcutaneous metrazol test at 4 hr after the drug administered with dose of 30 mg/kg; 0/1= No of animals protected /No of animals tested; assay type: functional; settings: route intraperitoneal

CC1(C)C(C(=O)NC(N)=O)C1(C)C [2,2,3,3-TETRAMETHYLCYCLOPROPANECARBONYLUREA]
Toxicity [1]: 0
Activity [2]: 1
ED50 [3]: 92 mg/kg
Activity [4]: 1
Activity [5]: 0
Activity [6]: 100% of the animals protected
Ratio [7]: 1.9
Activity [8]: 5.9
Toxicity [9]: 0
Anticonvulsant Activity [10]: 75% of the animals protected
Activity [11]: 100% of the animals protected
Activity [12]: 100% of the animals protected
Toxicity [13]: 0
ED50 [14]: 90 mg/kg
Activity [15]: 0
Activity [16]: 0
Activity [17]: 0
Activity [18]: 100% of the animals protected
Activity [19]: 0
Activity [20]: 3
Activity [21]: 3
Toxicity [22]: 0
ED50 [23]: 29 mg/kg
Activity [24]: 0
Ratio [25]: 18.5
Toxicity [26]: 0
Activity [27]: 100% of the animals protected
Anticonvulsant [28]: 1.6
TD50 [29]: 168 mg/kg
Toxicity [30]: 1
Activity [31]: 0
Activity [32]: 100% of the animals protected
Activity [33]: 0
